“Also recorded” adds a separate entry of the source.
Assays:
[1] = Safety and tolerability in healthy subjects; format: in vivo, human
CYP3A4 [2] = settings: co-administration with ketoconazole, strong inhibitor of CYP3A4; cited from earlier work
CYP2C8 [3] = settings: cited from earlier work
[4] = high first-pass effect; cited from earlier work
OATP1B1 = settings: co-administration of cyclosporin, inhibitor of OATP1B1; cited from earlier work
[5] = ref ChemoCentryx, data on file; cited from earlier work
OAT1B1 = settings: ref ChemoCentryx and GlaxoSmithKline, data on file; cited from earlier work
CYP2C8 [6] = target: T1, CYP2C8 (Homo sapiens, UniProt P10632); format: in vivo; settings: repeat dosing of vercirnon 500 mg BID, pioglitazone probe, healthy subjects
T1 sequence (P10632 1-490): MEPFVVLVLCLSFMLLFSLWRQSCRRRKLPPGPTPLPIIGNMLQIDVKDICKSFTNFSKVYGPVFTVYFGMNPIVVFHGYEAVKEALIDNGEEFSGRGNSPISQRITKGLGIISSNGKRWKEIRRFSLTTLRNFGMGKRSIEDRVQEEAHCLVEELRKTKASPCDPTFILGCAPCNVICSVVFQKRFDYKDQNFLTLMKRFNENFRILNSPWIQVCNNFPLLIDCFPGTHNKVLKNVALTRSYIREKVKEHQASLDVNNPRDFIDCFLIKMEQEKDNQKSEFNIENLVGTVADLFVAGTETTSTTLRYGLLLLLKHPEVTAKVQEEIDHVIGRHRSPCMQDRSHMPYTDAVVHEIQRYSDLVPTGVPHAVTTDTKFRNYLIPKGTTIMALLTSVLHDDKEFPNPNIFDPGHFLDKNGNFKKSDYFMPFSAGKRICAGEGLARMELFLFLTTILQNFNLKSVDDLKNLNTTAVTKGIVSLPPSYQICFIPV

[7] = oral administration 250 to 1,000 mg; cited from earlier work
[8] = format: in vivo, human; settings: day 10 compared with day 5, vercirnon 500 mg BID
Procedure, shortened: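 Vercirnon 500 mg BID, taken after meals, starting study day 5. Six volunteers had serial plasma sampling over 24 h on days 5 and 10 for vercirnon and two metabolites. Non-compartmental AUC0–τ, Cmax and tmax were determined. Accumulation ratio for AUC0–τ and Cmax compared day 10 with day 5. Metabolite:parent AUC0–τ ratios were molar. Steady state was tested on day 6–11 troughs from all 24 subjects by the 90% CI of the regression slope.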

OAT3 = settings: ref ChemoCentryx and GlaxoSmithKline, data on file; cited from earlier work
[9] = read-out: maximum observed concentration [Cmax] range; likely therapeutic plasma concentrations; ref ChemoCentryx, data on file; cited from earlier work
[10] = ref ChemoCentryx, data on file; cited from earlier work; remark: listed apart in the source
[11] = multiple oxidative and reductive pathways, including CYP3A4, CYP2C19 and CYP2B6; ref ChemoCentryx, data on file; cited from earlier work
[12] = tested on: human p-glycoprotein transporter protein; settings: ref ChemoCentryx, data on file; cited from earlier work
CYP2C19 = CYP2C19 (Homo sapiens, UniProt P33261); format: in vivo; settings: repeat dosing of vercirnon 500 mg BID, omeprazole probe, healthy subjects
CYP2C19, sequence (P33261 whole entry): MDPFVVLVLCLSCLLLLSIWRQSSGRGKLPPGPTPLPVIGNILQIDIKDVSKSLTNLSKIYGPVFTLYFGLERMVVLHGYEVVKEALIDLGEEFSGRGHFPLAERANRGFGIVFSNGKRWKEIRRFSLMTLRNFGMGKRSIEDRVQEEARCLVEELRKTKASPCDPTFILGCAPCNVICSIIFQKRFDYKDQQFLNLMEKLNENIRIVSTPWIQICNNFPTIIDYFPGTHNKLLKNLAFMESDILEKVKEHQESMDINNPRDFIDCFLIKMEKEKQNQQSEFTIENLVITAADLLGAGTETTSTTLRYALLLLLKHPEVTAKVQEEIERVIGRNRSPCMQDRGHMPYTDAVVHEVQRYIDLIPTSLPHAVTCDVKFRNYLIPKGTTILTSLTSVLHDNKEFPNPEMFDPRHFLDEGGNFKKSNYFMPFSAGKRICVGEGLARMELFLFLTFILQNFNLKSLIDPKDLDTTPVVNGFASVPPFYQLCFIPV

BCRP and OATP1B1 = format: in vivo, human; settings: repeat dosing of vercirnon 500 mg BID, rosuvastatin probe, healthy subjects
Procedure, shortened: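 Open-label, single-sequence study in 24 healthy adults aged 18–55. Rosuvastatin 10 mg oral tablet was given alone on day 4 and again on day 14 with vercirnon 500 mg BID after meals (days 5–14). Dosing was 30 min after breakfast with 240 mL water. Serial plasma samples were taken over 48 h. Non-compartmental AUC0–∞ was loge-transformed and analysed in a mixed-effects model (treatment fixed, subject random), giving a geometric LS mean ratio with 90% CI.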

CYP3A4 [13] = target: CYP3A4 (Homo sapiens, UniProt P08684); format: in vivo; settings: repeat dosing of vercirnon 500 mg BID, midazolam probe, healthy subjects
CYP3A4 (Homo sapiens, UniProt P08684), sequence (P08684 whole entry): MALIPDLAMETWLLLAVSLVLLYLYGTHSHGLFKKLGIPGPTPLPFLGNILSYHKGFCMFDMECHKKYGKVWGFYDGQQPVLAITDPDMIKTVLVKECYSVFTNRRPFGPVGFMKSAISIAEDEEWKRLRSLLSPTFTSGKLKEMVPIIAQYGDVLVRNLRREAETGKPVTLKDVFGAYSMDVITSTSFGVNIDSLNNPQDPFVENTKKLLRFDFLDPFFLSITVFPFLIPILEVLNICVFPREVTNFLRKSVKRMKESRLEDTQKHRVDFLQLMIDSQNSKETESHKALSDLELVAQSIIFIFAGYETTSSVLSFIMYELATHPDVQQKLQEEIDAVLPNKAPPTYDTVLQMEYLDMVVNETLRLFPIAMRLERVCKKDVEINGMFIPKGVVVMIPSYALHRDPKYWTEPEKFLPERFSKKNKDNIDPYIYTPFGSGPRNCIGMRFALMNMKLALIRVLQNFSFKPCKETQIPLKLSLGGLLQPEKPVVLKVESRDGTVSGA

[14] = tested on: breast cancer resistant protein (BCRP); settings: ref ChemoCentryx and GlaxoSmithKline, data on file; cited from earlier work
OAT1 = settings: ref ChemoCentryx and GlaxoSmithKline, data on file; cited from earlier work
CYP2C8 [15] = settings: strong inhibitor of CYP2C8; cited from earlier work

Which “Somnolence, number of subjects reporting” value ([1]; of 24 subjects, on 19 occasions, midazolam alone or midazolam + vercirnon) does the source give for Cc1ncc2n1-c1ccc(Cl)cc1C(c1ccccc1F)=NC2 [Midazolam, reference compound] here?
Its value is 13 subjects.

Which Increase of pioglitazone (CYP3A4 [2]) does the source give for CCc1ccc(CCOc2ccc(CC3SC(=O)NC3=O)cc2)nc1 (stereo not drawn) [Pioglitazone] here?
Its Increase of pioglitazone is 34%.

What about the “Increase of pioglitazone AUC” value (CYP2C8 [3]; co-administration with gemfibrozil) of the same compound?
The value was 3.4 fold.

What about the “Decrease of exposure (AUC) of pioglitazone” value (CYP2C8 [3]; co-administration with rifampin, inducer of CYP2C8) of the same compound?
Its value is 54%.

With CC(C)c1nc(N(C)S(C)(=O)=O)nc(-c2ccc(F)cc2)c1/C=C/[C@@H](O)C[C@@H](O)CC(=O)O [Rosuvastatin] as the compound, how does the bioavailability [4] read?
The bioavailability was ~20%.

What about the “Increase of rosuvastatin AUC” value (OATP1B1) of the same compound?
Its value is 7 fold.

Which Permeability [5] does the source give for CC(C)(C)c1ccc(S(=O)(=O)Nc2ccc(Cl)cc2C(=O)c2cc[n+]([O-])cc2)cc1 [Vercirnon] here?
The Permeability was “passively permeable”.

What about the “Inhibition of OAT1B1 in vitro” value (OAT1B1) of the same compound?
Its value is “has the potential to inhibit; also recorded: can inhibit”.

What about the “Effect on CYP2C8 enzyme activity” value (CYP2C8 [6]) of the same compound?
Its value is “no clinically significant effect”.

And the Tolerability ([1]; 24 healthy subjects, all treatments over 14 days, vercirnon 500 mg BID)?
The Tolerability was “well tolerated”.

What about the “time to maximum concentration (tmax)” value [7] of the same compound?
The value was 3 to 4 h.

What about the “Average accumulation in terms of AUC0–τ” value [8] of the same compound?
The value was 14%.

What about the “Average accumulation in terms of Cmax” value [8] of the same compound?
The value was 3%.

What about the “Inhibition of OAT3 in vitro” value (OAT3) of the same compound?
The value was “can inhibit”.

What about the Cmax [9] of the same compound?
The Cmax was 3 to 5 µM.

What about the protein bound [10] of the same compound?
Its protein bound is > 90%.

And the Metabolism [11]?
The Metabolism was “extensively metabolised”.

And the “Substrate for human p-glycoprotein transporter protein or other transport proteins” value [12]?
Its value is “unlikely to be a substrate”.

And the “Effect on CYP2C19 enzyme activity” value (CYP2C19)?
Its value is “no clinically significant effect”.

And the “Effect on BCRP or OATP1B1 transporter activity” value (BCRP and OATP1B1)?
The value was “no clinically significant effect”.

And the “Effect on CYP3A4 enzyme activity” value (CYP3A4 [13])?
Its value is “no clinically significant effect”.

What about the “Inhibition of BCRP in vitro” value [14] of the same compound?
Its value is “can inhibit”.

What about the “Inhibition of OAT1 in vitro” value (OAT1) of the same compound?
Its value is “can inhibit”.

With Cc1ccc(C)c(OCCCC(C)(C)C(=O)O)c1 [gemfibrozil] as the compound, how does the Ki (CYP2C8 [15]) read?
Its Ki is 69 to 75 µM.

— publication PMC3889518 (European Journal of Clinical Pharmacology, 2013)
